In ChEMBL document CHEMBL1687757, “Many chromosomal genes modulate MarA-mediated multidrug resistance in Escherichia coli” (2010):
≈ marks a conversion by molar mass, not a printed value.

Test system: Escherichia coli
Assay: Antibacterial activity against marA-overproducing Escherichia coli CR1000 harboring inactivated mhpT gene assessed as MarA-mediated multidrug resistance level by measuring fold change in MIC relative to MarA-deficient Escherichia coli CR2000
Assay type: functional
Conditions: not given
How it was run: (§1)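 Each inactivated gene was transferred into both the ΔmarR (CR1000) and the ΔmarRA (CR2000) BW25113 backgrounds. Each derivative was grown overnight in LB and tested by Etest on Mueller-Hinton plates, read after 20 h at 37°C, against cefoxitin, norfloxacin, chloramphenicol and minocycline. The MarA-mediated level compares the MIC in the ΔmarR derivative with the MIC in the matching ΔmarRA derivative.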

Structure (SMILES)	Activity
O=C(N[C@H](CO)[C@H](O)c1ccc([N+](=O)[O-])cc1)C(Cl)Cl [CHLORAMPHENICOL]	100%

Test system: Escherichia coli
Assay: Antibacterial activity against MarA-deficient Escherichia coli CR2000 after 20 hrs by Etest method
Assay type: functional
Conditions: CR2000, 20 h
How it was run: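 Overnight LB-grown cultures (37°C, agitation) of the ΔmarRA strain (BW25113 background) tested on Mueller-Hinton plates with Etest strips per manufacturer's instructions. MIC read after 20 h at 37°C.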

Structure (SMILES)	MIC
O=C(N[C@H](CO)[C@H](O)c1ccc([N+](=O)[O-])cc1)C(Cl)Cl [CHLORAMPHENICOL]	8.1 µg/mL (≈ 25.1 µM)

Test system: Escherichia coli
Assay: Ratio of MIC for marA-overproducing Escherichia coli CR1000 to MIC for MarA-deficient Escherichia coli CR2000
Assay type: functional
Conditions: not given
How it was run: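 MICs measured by Etest on Mueller-Hinton plates, read after 20 h at 37°C, for the ΔmarR strain (constitutive chromosomal marA overexpression) and the ΔmarRA strain (BW25113 background), both grown overnight in LB at 37°C. MarA-mediated MDR expressed as the ΔmarR/ΔmarRA MIC ratio.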

Structure (SMILES)	Ratio
O=C(N[C@H](CO)[C@H](O)c1ccc([N+](=O)[O-])cc1)C(Cl)Cl [CHLORAMPHENICOL]	3

Test system: Escherichia coli
Assay: Antibacterial activity against marA-overproducing Escherichia coli CR1000 harboring inactivated nikD gene assessed as MarA-mediated multidrug resistance level by measuring fold change in MIC relative to MarA-deficient Escherichia coli CR2000
Assay type: functional
Conditions: not given
How it was run: as §1

Structure (SMILES)	Activity
O=C(N[C@H](CO)[C@H](O)c1ccc([N+](=O)[O-])cc1)C(Cl)Cl [CHLORAMPHENICOL]	50%

Test system: Escherichia coli
Assay: Antibacterial activity against marA-overproducing Escherichia coli CR1000 harboring inactivated degP gene assessed as MarA-mediated multidrug resistance level by measuring fold change in MIC relative to MarA-deficient Escherichia coli CR2000
Assay type: functional
Conditions: not given
How it was run: as §1

Structure (SMILES)	Activity
O=C(N[C@H](CO)[C@H](O)c1ccc([N+](=O)[O-])cc1)C(Cl)Cl [CHLORAMPHENICOL]	50%

Test system: Escherichia coli
Assay: Antibacterial activity against marA-overproducing Escherichia coli CR1000 harboring inactivated damX gene assessed as MarA-mediated multidrug resistance level by measuring fold decrease in MIC relative to MarA-deficient Escherichia coli CR2000
Assay type: functional
Parameters: scale not given: the % may be the effect or the level left
Conditions: not given
How it was run: as §1

Structure (SMILES)	Activity
O=C(N[C@H](CO)[C@H](O)c1ccc([N+](=O)[O-])cc1)C(Cl)Cl [CHLORAMPHENICOL]	50%

Test system: Escherichia coli
Assay: Antibacterial activity against marA-overproducing Escherichia coli CR1000 harboring inactivated tolC gene assessed as MarA-mediated multidrug resistance level by measuring fold decrease in MIC relative to MarA-deficient Escherichia coli CR2000
Assay type: functional
Parameters: scale not given: the % may be the effect or the level left
Conditions: not given
How it was run: as §1

Structure (SMILES)	Activity
O=C(N[C@H](CO)[C@H](O)c1ccc([N+](=O)[O-])cc1)C(Cl)Cl [CHLORAMPHENICOL]	0%

Test system: Escherichia coli
Assay: Antibacterial activity against marA-overproducing Escherichia coli CR1000 harboring inactivated crp gene assessed as MarA-mediated multidrug resistance level by measuring fold change in MIC relative to MarA-deficient Escherichia coli CR2000
Assay type: functional
Conditions: not given
How it was run: as §1

Structure (SMILES)	Activity
O=C(N[C@H](CO)[C@H](O)c1ccc([N+](=O)[O-])cc1)C(Cl)Cl [CHLORAMPHENICOL]	29%

Test system: Escherichia coli
Assay: Antibacterial activity against marA-overproducing Escherichia coli CR1000 harboring inactivated yibLp gene assessed as MarA-mediated multidrug resistance level by measuring fold change in MIC relative to MarA-deficient Escherichia coli CR2000
Assay type: functional
Conditions: not given
How it was run: as §1

Structure (SMILES)	Activity
O=C(N[C@H](CO)[C@H](O)c1ccc([N+](=O)[O-])cc1)C(Cl)Cl [CHLORAMPHENICOL]	50%

Test system: Escherichia coli
Assay: Antibacterial activity against marA-overproducing Escherichia coli CR1000 harboring inactivated yniDp gene assessed as MarA-mediated multidrug resistance level by measuring fold change in MIC relative to MarA-deficient Escherichia coli CR2000
Assay type: functional
Conditions: not given
How it was run: as §1

Structure (SMILES)	Activity
O=C(N[C@H](CO)[C@H](O)c1ccc([N+](=O)[O-])cc1)C(Cl)Cl [CHLORAMPHENICOL]	125%

Test system: Escherichia coli
Assay: Antibacterial activity against marA-overproducing Escherichia coli CR1000 harboring inactivated acrA gene assessed as MarA-mediated multidrug resistance level by measuring fold decrease in MIC relative to MarA-deficient Escherichia coli CR2000
Assay type: functional
Parameters: scale not given: the % may be the effect or the level left
Conditions: not given
How it was run: as §1

Structure (SMILES)	Activity
O=C(N[C@H](CO)[C@H](O)c1ccc([N+](=O)[O-])cc1)C(Cl)Cl [CHLORAMPHENICOL]	8%

Test system: Escherichia coli
Assay: Antibacterial activity against marA-overproducing Escherichia coli CR1000 harboring inactivated treC gene assessed as MarA-mediated multidrug resistance level by measuring fold change in MIC relative to MarA-deficient Escherichia coli CR2000
Assay type: functional
Conditions: not given
How it was run: as §1

Structure (SMILES)	Activity
O=C(N[C@H](CO)[C@H](O)c1ccc([N+](=O)[O-])cc1)C(Cl)Cl [CHLORAMPHENICOL]	85%

Test system: Escherichia coli
Assay: Antibacterial activity against wild-type Escherichia coli BW25113 after 20 hrs by Etest method
Assay type: functional
Conditions: BW25113, 20 h
How it was run: (§2)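 MICs by Etest strips on Mueller-Hinton plates, following the manufacturer's specifications. Cells came from overnight liquid cultures in LB at 37°C with agitation. Plates were read after 20 h at 37°C. Antibiotics tested were cefoxitin, norfloxacin, chloramphenicol and minocycline.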

Structure (SMILES)	MIC
O=C(N[C@H](CO)[C@H](O)c1ccc([N+](=O)[O-])cc1)C(Cl)Cl [CHLORAMPHENICOL]	10.7 µg/mL (≈ 33.1 µM)

Test system: Escherichia coli
Assay: Antibacterial activity against marA-overproducing Escherichia coli CR1000 harboring inactivated pcnB gene assessed as MarA-mediated multidrug resistance level by measuring fold decrease in MIC relative to MarA-deficient Escherichia coli CR2000
Assay type: functional
Parameters: scale not given: the % may be the effect or the level left
Conditions: not given
How it was run: as §1

Structure (SMILES)	Activity
O=C(N[C@H](CO)[C@H](O)c1ccc([N+](=O)[O-])cc1)C(Cl)Cl [CHLORAMPHENICOL]	33%

Test system: Escherichia coli
Assay: Antibacterial activity against marA-overproducing Escherichia coli CR1000 harboring inactivated metV gene assessed as MarA-mediated multidrug resistance level by measuring fold change in MIC relative to MarA-deficient Escherichia coli CR2000
Assay type: functional
Conditions: not given
How it was run: as §1

Structure (SMILES)	Activity
O=C(N[C@H](CO)[C@H](O)c1ccc([N+](=O)[O-])cc1)C(Cl)Cl [CHLORAMPHENICOL]	75%

Test system: Escherichia coli
Assay: Antibacterial activity against marA-overproducing Escherichia coli CR1000 harboring inactivated appA gene assessed as MarA-mediated multidrug resistance level by measuring fold change in MIC relative to MarA-deficient Escherichia coli CR2000
Assay type: functional
Conditions: not given
How it was run: as §1

Structure (SMILES)	Activity
O=C(N[C@H](CO)[C@H](O)c1ccc([N+](=O)[O-])cc1)C(Cl)Cl [CHLORAMPHENICOL]	93%

Test system: Escherichia coli
Assay: Antibacterial activity against MarA-overexpressing Escherichia coli CR1000 after 20 hrs by Etest method
Assay type: functional
Conditions: CR1000, 20 h
How it was run: as §2

Structure (SMILES)	MIC
O=C(N[C@H](CO)[C@H](O)c1ccc([N+](=O)[O-])cc1)C(Cl)Cl [CHLORAMPHENICOL]	23.9 µg/mL (≈ 74 µM)

Test system: Escherichia coli
Assay: Antibacterial activity against marA-overproducing Escherichia coli CR1000 harboring inactivated ynfE gene assessed as MarA-mediated multidrug resistance level by measuring fold change in MIC relative to MarA-deficient Escherichia coli CR2000
Assay type: functional
Conditions: not given
How it was run: as §1

Structure (SMILES)	Activity
O=C(N[C@H](CO)[C@H](O)c1ccc([N+](=O)[O-])cc1)C(Cl)Cl [CHLORAMPHENICOL]	93%

Test system: Escherichia coli
Assay: Antibacterial activity against marA-overproducing Escherichia coli CR1000 harboring inactivated metL gene assessed as MarA-mediated multidrug resistance level by measuring fold change in MIC relative to MarA-deficient Escherichia coli CR2000
Assay type: functional
Conditions: not given
How it was run: as §1

Structure (SMILES)	Activity
O=C(N[C@H](CO)[C@H](O)c1ccc([N+](=O)[O-])cc1)C(Cl)Cl [CHLORAMPHENICOL]	100%

Test system: Escherichia coli
Assay: Antibacterial activity against marA-overproducing Escherichia coli CR1000 harboring inactivated maoC gene assessed as MarA-mediated multidrug resistance level by measuring fold change in MIC relative to MarA-deficient Escherichia coli CR2000
Assay type: functional
Conditions: not given
How it was run: as §1

Structure (SMILES)	Activity
O=C(N[C@H](CO)[C@H](O)c1ccc([N+](=O)[O-])cc1)C(Cl)Cl [CHLORAMPHENICOL]	75%

Test system: Escherichia coli
Assay: Antibacterial activity against marA-overproducing Escherichia coli CR1000 harboring inactivated cspGp gene assessed as MarA-mediated multidrug resistance level by measuring fold change in MIC relative to MarA-deficient Escherichia coli CR2000
Assay type: functional
Conditions: not given
How it was run: as §1

Structure (SMILES)	Activity
O=C(N[C@H](CO)[C@H](O)c1ccc([N+](=O)[O-])cc1)C(Cl)Cl [CHLORAMPHENICOL]	93%

Test system: Escherichia coli
Assay: Antibacterial activity against marA-overproducing Escherichia coli CR1000 harboring inactivated hns gene assessed as MarA-mediated multidrug resistance level by measuring fold decrease in MIC relative to MarA-deficient Escherichia coli CR2000
Assay type: functional
Parameters: scale not given: the % may be the effect or the level left
Conditions: not given
How it was run: as §1

Structure (SMILES)	Activity
O=C(N[C@H](CO)[C@H](O)c1ccc([N+](=O)[O-])cc1)C(Cl)Cl [CHLORAMPHENICOL]	20%

Test system: Escherichia coli
Assay: Antibacterial activity against marA-overproducing Escherichia coli CR1000 harboring inactivated ompR gene assessed as MarA-mediated multidrug resistance level by measuring fold change in MIC relative to MarA-deficient Escherichia coli CR2000
Assay type: functional
Conditions: not given
How it was run: as §1

Structure (SMILES)	Activity
O=C(N[C@H](CO)[C@H](O)c1ccc([N+](=O)[O-])cc1)C(Cl)Cl [CHLORAMPHENICOL]	93%

Test system: Escherichia coli
Assay: Antibacterial activity against marA-overproducing Escherichia coli CR1000 harboring inactivated yfdG gene assessed as MarA-mediated multidrug resistance level by measuring fold change in MIC relative to MarA-deficient Escherichia coli CR2000
Assay type: functional
Conditions: not given
How it was run: as §1

Structure (SMILES)	Activity
O=C(N[C@H](CO)[C@H](O)c1ccc([N+](=O)[O-])cc1)C(Cl)Cl [CHLORAMPHENICOL]	93%

Test system: Escherichia coli
Assay: Antibacterial activity against marA-overproducing Escherichia coli CR1000 harboring inactivated acrB gene assessed as MarA-mediated multidrug resistance level by measuring fold decrease in MIC relative to MarA-deficient Escherichia coli CR2000
Assay type: functional
Parameters: scale not given: the % may be the effect or the level left
Conditions: not given
How it was run: as §1

Structure (SMILES)	Activity
O=C(N[C@H](CO)[C@H](O)c1ccc([N+](=O)[O-])cc1)C(Cl)Cl [CHLORAMPHENICOL]	8%

Test system: Escherichia coli
Assay: Antibacterial activity against marA-overproducing Escherichia coli CR1000 harboring inactivated cyaA gene assessed as MarA-mediated multidrug resistance level by measuring fold decrease in MIC relative to MarA-deficient Escherichia coli CR2000
Assay type: functional
Parameters: scale not given: the % may be the effect or the level left
Conditions: not given
How it was run: as §1

Structure (SMILES)	Activity
O=C(N[C@H](CO)[C@H](O)c1ccc([N+](=O)[O-])cc1)C(Cl)Cl [CHLORAMPHENICOL]	46%

Test system: Escherichia coli
Assay: Antibacterial activity against marA-overproducing Escherichia coli CR1000 harboring inactivated recD gene assessed as MarA-mediated multidrug resistance level by measuring fold change in MIC relative to MarA-deficient Escherichia coli CR2000
Assay type: functional
Conditions: not given
How it was run: as §1

Structure (SMILES)	Activity
O=C(N[C@H](CO)[C@H](O)c1ccc([N+](=O)[O-])cc1)C(Cl)Cl [CHLORAMPHENICOL]	50%

Test system: Escherichia coli
Assay: Antibacterial activity against marA-overproducing Escherichia coli CR1000 harboring inactivated alx gene assessed as MarA-mediated multidrug resistance level by measuring fold change in MIC relative to MarA-deficient Escherichia coli CR2000
Assay type: functional
Conditions: not given
How it was run: as §1

Structure (SMILES)	Activity
O=C(N[C@H](CO)[C@H](O)c1ccc([N+](=O)[O-])cc1)C(Cl)Cl [CHLORAMPHENICOL]	100%
